Test [1] concerns SH-SY5Y. Put plainly: Antioxidant activity in human SH-SY5Y cells assessed as protection against […]-induced oxidative stress at 2 uM pretreated for 24 hrs followed by incubation with […] for 30 mins by DCFH-DA staining based fluorescence analysis. The class given is functional, cell-based. The following applies: time 24.5 hrs. The essentials: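 SH-SY5Y seeded 1 × 10⁴ cells/well, adhered 24 h, exposed to 2 μM compound or vehicle for 24 h, then loaded with 10 μM DCFDA in DMEM for 30 min; stress induced afterwards with 100 μM TBH in PBS for 30 min. Fluorescence read at ex 485/em 535 nm, normalized to Lowry protein; n = 5, triplicate.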

Test [2] has as its system SH-SY5Y. Put plainly: Cytotoxicity against human SH-SY5Y cells assessed as reduction in cell viability incubated for 72 hrs by MUH reagent based spectrophotometric analysis. Format: functional. Put shortly: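 SH-SY5Y in DMEM/10% FBS seeded 0.75 × 10⁴ cells/well, after 24 h treated with 0.1–100 μM for 24, 48 or 72 h. Washed, incubated with MUH 0.01 mg/mL in PBS 30 min at 37 °C in the dark; fluorescence ex 330/em 450 nm, normalized to untreated cells. IC50 by nonlinear regression, log(inhibitor) vs normalized response.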

The subject of test [3] is SH-SY5Y. As to the kind of experiment: Cytotoxicity against human SH-SY5Y cells assessed as reduction in cell viability incubated for 24 hrs by MUH reagent based spectrophotometric analysis. Format: functional.
In test [4] the target is T1, Protein deacetylase HDAC6 (Homo sapiens, UniProt Q9UBN7).
T1 sequence (Q9UBN7 whole entry): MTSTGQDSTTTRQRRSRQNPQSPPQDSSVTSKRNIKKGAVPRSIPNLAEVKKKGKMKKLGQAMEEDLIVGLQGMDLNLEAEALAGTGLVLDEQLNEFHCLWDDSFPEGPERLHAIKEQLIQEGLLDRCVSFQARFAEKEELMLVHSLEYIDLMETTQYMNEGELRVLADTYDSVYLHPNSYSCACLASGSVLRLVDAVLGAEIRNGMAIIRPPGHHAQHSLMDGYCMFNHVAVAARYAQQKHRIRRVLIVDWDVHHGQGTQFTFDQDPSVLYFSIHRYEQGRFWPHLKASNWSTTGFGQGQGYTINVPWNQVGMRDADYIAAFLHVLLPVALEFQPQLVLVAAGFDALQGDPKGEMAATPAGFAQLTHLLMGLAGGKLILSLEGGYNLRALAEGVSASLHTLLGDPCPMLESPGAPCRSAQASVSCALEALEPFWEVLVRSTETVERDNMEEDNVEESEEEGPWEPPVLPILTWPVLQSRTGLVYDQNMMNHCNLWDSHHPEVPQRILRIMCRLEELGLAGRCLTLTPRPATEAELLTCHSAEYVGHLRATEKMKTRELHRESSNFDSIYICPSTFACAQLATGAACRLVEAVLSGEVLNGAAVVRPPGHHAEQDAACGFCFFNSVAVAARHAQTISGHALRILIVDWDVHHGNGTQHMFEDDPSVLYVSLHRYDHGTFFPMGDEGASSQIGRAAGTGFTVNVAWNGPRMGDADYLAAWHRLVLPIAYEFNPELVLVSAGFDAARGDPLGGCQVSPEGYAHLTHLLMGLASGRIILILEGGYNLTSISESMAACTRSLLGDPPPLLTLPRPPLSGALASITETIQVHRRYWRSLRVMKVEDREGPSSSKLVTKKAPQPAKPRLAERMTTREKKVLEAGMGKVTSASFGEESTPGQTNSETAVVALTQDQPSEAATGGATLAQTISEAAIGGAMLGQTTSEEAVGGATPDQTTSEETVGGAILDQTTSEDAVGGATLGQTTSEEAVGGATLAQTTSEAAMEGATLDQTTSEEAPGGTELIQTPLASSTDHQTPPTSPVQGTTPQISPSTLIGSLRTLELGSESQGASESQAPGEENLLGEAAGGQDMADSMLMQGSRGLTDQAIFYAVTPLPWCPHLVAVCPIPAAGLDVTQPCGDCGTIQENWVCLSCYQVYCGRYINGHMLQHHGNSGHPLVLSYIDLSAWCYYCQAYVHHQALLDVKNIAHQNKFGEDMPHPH
Put plainly: Inhibition of human recombinant HDAC6 using aminoluciferin-conjugated histone 4 derived acetylated lysine peptide as substrate incubated for 30 mins by bio-luminogenic assay.

Test [5] concerns SH-SY5Y. As to the kind of experiment: Induction of oxidative stress in human SH-SY5Y cells assessed as increase in ROS production at 2 uM incubated for 24 hrs by DCFH-DA staining based fluorescence analysis. Format: functional, cell-based. Put shortly:
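SH-SY5Y plated 1 × 10⁴ cells/well, allowed 24 h to adhere, then given 2 μM compound or vehicle for 24 h. Cells PBS-washed and loaded with 10 μM DCFDA in DMEM for 30 min, washed again; fluorescence at ex 485/em 535 nm normalized to protein content (Lowry). n = 5; mean ± SD, triplicate.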

Test [6] has as its system Neurosphere. Put plainly: Neuroprotective activity against C57BL/6N mouse neurosphere assessed as increase in NPCs spontaneous differentiation by measuring GFAP-positive cells at 2.5 to 5 uM measured after 7 days by immunofluorescence analysis. Format: functional, tissue-based. The conditions noted are these: dose 2.5-5 µM, time 7.0 day. The essentials:
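Thirty 7-day neurospheres plated on Matrigel-coated coverslips with 2.5 or 5 μM compound or DMSO, differentiated 7 days, fixed in 4% PFA, immunostained for Nestin, DCX, Olig2 or GFAP with Alexa 555 secondaries, DAPI counterstain. Intensity index = marker-positive intensity / total DAPI intensity; mean ± SD of 3 fields per condition.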

Test [7] deals with SH-SY5Y. As to the kind of experiment: Cytotoxicity against human SH-SY5Y cells assessed as reduction in cell viability incubated for 48 hrs by MUH reagent based spectrophotometric analysis. Format: functional.
For test [8], the target named is Histone deacetylase 2 (Homo sapiens, UniProt Q92769). Put plainly: Inhibition of human recombinant HDAC2 using aminoluciferin-conjugated histone 4 derived acetylated lysine peptide as substrate incubated for 30 mins by bio-luminogenic assay.
In test [9] the test system is SH-SY5Y. Put plainly: Induction of cell cycle arrest in human SH-SY5Y cells assessed as proportion of cells at sub-G1 phase at 1 uM incubated for 72 hrs by propidium iodide staining based flow cytometry (reference value: 5.56%).
The subject of test [10] is SH-SY5Y. As to the kind of experiment: Induction of apoptosis in human SH-SY5Y cells assessed as increase in caspase-3 activity at 10 uM incubated for 72 hrs by colorimetric assay relative to control. Format: functional. The essentials: (§1)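 Cells treated 72 h, collected, PBS-rinsed, lysed on ice 10 min; protein quantified by Bradford. Lysates incubated 2 h at 37 °C with 2× reaction buffer containing 10 mM dithiothreitol and DEVD-pNA caspase-3 substrate. Free pNA read by absorbance at 405 nm; activity expressed as fold over untreated cells. At least 3 independent experiments.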

In test [11] the test system is SH-SY5Y. Put plainly: Induction of apoptosis in human SH-SY5Y cells assessed as increase in caspase-3 activity at 1 uM incubated for 72 hrs by colorimetric assay relative to control. Format: functional. Put shortly:
as §1

Test [12] concerns SH-SY5Y. As to the kind of experiment: Induction of cell cycle arrest in human SH-SY5Y cells assessed as proportion of cells at sub-G1 phase at 10 uM incubated for 72 hrs by propidium iodide staining based flow cytometry (reference value: 5.56%).

The values that follow come from ChEMBL document CHEMBL5532752, “Integrating a quinone substructure into histone deacetylase inhibitors to cope with Alzheimer's disease and cancer” (RSC Med Chem, 2024).

Activity calls are given as the source filed them. The rule behind the calls is not given here.

Histone deacetylase 2, sequence (Q92769 whole entry): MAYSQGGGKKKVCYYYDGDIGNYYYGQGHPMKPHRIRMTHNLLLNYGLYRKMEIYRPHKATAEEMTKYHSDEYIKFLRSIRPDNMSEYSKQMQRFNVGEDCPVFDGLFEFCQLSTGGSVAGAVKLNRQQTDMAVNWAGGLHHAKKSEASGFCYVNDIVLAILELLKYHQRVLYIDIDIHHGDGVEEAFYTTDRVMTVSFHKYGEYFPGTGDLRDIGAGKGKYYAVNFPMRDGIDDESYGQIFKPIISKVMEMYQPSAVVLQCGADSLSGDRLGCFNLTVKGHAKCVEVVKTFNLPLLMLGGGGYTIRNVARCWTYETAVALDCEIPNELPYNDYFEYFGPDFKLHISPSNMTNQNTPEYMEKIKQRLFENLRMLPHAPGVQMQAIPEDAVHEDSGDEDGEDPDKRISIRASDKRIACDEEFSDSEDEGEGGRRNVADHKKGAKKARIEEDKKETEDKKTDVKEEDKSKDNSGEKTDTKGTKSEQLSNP

As to `CC1=C(NCCCCNC(=O)CS)C(=O)c2ccccc2C1=O`, the result in test [1], in test [5] and in [6] was inactive. Also, the IC50 in [2] is greater than 100 µM; in test [3] it was greater than 100 µM; in [4], 30 µM; in test [7], greater than 100 µM; in [8], 25.2 µM.

`CC1=C(NCc2ccc(C(=O)Nc3ccccc3N)cc2)C(=O)c2ccccc2C1=O`: the result in test [1] was inactive. For the same compound, the Activity turned out to be 28.03% in [9] and 42.32% in [12]. Also, the figures for the “fold change (FC)” value in [10] and in test [11] were 1.7 and 1.2, respectively. In addition, the IC50 in test [2] was determined as 0.62 µM; in [3], 1.56 µM; in test [4], 3.76 µM; in [7], 0.78 µM; in test [8], 2.1 µM. Also, in test [5], the result was Active.
